Experimental data taken from ChEMBL document CHEMBL4261634, “Design and optimization of 2,3-dihydrobenzo[b][1,4]dioxine propanoic acids as novel GPR40 agonists with improved pharmacokinetic and safety profiles” (Bioorg Med Chem, 2018).

What was measured:
[1] = Volume of distribution at steady state in Sprague-Dawley rat at 1 mg/kg, iv by LC-ESI-MS analysis; type: ADME, organism-based; settings: in vivo, read-out: Vdss
Summary of the method: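 SD rats dosed orally (3 or 10 mg/kg) or by intravenous injection (1 mg/kg). Plasma PK parameters derived per route: Cmax, AUC0-t, Tmax, t1/2 and F after oral dosing; CL, AUC0-t, MRT, t1/2 and Vdss after iv dosing. Mean ± SD from three independent experiments (n = 3).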

[2] = biological target: T1, Cytochrome P450 1A2 (Homo sapiens, UniProt P05177); assay: Inhibition of CYP1A2 (unknown origin); type: ADME
T1 sequence (P05177 whole entry): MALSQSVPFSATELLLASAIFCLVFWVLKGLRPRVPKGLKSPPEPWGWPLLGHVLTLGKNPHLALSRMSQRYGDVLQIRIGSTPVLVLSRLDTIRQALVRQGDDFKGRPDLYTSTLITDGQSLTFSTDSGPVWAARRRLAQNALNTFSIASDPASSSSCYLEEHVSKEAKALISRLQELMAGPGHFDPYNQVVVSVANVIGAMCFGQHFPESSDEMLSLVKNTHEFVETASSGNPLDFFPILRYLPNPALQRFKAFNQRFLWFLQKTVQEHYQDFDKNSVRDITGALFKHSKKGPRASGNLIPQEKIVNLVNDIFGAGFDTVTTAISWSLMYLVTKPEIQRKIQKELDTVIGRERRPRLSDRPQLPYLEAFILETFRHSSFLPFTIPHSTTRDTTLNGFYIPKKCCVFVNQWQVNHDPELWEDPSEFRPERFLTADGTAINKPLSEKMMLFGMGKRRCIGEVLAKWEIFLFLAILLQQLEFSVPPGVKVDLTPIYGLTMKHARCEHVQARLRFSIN

[3] = biological target: Cytochrome P450 2D6 (Homo sapiens, UniProt P10635); assay: Inhibition of CYP2D6 (unknown origin); type: ADME
[4] = tested on: Rattus norvegicus; assay: Subacute toxicity in Sprague-Dawley rat assessed as effect on organ coefficients at 50 to 100 mg/kg, po administered once daily for 2 weeks; type: organism-based; settings: in vivo, 336 h
Summary of the method: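 SD rats dosed orally once daily for two weeks at 50 mg/kg and 100 mg/kg. Subacute toxicity was assessed over the dosing period from survival rate, behaviour, food intake and organ coefficients.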

Sequence of Cytochrome P450 2D6 (P10635 whole entry): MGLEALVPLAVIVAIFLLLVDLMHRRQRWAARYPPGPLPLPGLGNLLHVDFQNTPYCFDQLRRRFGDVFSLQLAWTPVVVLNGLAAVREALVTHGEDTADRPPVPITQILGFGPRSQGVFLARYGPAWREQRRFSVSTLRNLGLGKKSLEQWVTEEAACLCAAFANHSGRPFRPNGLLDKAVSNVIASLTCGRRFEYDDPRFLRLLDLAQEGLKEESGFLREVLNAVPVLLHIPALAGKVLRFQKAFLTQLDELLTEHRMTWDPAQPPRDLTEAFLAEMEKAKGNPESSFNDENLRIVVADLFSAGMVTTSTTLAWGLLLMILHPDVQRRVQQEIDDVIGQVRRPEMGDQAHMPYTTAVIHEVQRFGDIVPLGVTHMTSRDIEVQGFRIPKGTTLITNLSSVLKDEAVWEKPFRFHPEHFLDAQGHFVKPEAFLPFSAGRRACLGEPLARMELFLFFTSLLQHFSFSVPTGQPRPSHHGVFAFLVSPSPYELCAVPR

Question: Which Vd [1] does the source give for `CC#C[C@@H](CC(=O)O)c1ccc(OC[C@H]2COc3ccc(Cl)cc3O2)cc1` here?
Answer: 0.182 L/kg

Question: What about the IC50 [2] of the same compound?
Answer: > 100 µM

Question: What about the IC50 [3] of the same compound?
Answer: > 100 µM

Question: And the Activity [4]?
Answer: Non-Toxic
